# Laboratory results reported in ChEMBL document CHEMBL1250494, “Synthesis of new 3-aryl-4,5-dihydropyrazole-1-carbothioamide derivatives. An investigation on their ability to inhibit monoamine oxidase” (Eur J Med Chem, 2010).
# pIC50: −log10 of the molar value.
# Columns and labels:
# Homo sapiens = species: Homo sapiens; assay: Selectivity index, ratio of IC50 for human recombinant MAOA to IC50 for human recombinant MAOB
# Method in brief: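 IC50 values for hMAO-A and hMAO-B came from the Amplex Red/HRP assay, with 1 mM p-tyramine and readings at ex 545/em 590 nm at 37 °C. […] The selectivity index is IC50(MAO-A)/IC50(MAO-B). Where MAO-A was not inhibited, its IC50 was set at the highest concentration tested. Values are mean ± SEM.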
# [1] = molecular target: T1, Amine oxidase [flavin-containing] B (Homo sapiens, UniProt P27338); assay: biochemical; assay type: cell-based
# T1 sequence (P27338 whole entry): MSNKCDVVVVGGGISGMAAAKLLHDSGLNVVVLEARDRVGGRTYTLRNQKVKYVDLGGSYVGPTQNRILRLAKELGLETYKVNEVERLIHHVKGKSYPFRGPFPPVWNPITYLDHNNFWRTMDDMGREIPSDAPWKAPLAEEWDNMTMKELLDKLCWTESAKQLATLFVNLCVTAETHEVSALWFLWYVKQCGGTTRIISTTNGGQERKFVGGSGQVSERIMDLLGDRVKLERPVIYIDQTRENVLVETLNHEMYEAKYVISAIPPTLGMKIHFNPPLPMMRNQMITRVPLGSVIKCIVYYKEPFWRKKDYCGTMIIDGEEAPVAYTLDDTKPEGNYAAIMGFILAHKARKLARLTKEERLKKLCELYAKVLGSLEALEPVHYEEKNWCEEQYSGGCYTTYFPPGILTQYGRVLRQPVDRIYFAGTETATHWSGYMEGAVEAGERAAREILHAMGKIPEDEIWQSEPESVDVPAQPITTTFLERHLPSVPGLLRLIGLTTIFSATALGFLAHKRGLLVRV
# [2] = molecular target: T2, Amine oxidase [flavin-containing] A (Homo sapiens, UniProt P21397); assay: Inhibition of human recombinant MAOA expressed in baculovirus infected BTI insect cells assessed as hydrogen peroxide production at 100 uM after 15 mins by Amplex red assay; settings: 0.25 h; for inhibition (INH): 100 µM
# T2 sequence (P21397 whole entry): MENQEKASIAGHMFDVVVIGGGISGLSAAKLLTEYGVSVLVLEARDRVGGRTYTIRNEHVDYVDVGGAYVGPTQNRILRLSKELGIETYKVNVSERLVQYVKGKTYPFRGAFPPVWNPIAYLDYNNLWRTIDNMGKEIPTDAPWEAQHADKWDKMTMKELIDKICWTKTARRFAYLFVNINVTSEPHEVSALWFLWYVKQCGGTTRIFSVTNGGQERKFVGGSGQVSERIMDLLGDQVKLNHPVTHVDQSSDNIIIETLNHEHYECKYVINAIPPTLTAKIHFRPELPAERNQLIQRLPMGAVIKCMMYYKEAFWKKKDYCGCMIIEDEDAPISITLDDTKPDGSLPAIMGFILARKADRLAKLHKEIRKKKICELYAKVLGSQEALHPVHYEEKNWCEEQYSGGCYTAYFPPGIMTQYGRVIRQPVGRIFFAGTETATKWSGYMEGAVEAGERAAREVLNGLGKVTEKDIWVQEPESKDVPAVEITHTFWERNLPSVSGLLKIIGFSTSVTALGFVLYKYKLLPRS
# Method in brief: (§1)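 Recombinant hMAO-A or hMAO-B, in an amount oxidizing 165 pmol p-tyramine/min in controls, preincubated with test drug 15 min at 37 °C in 0.05 M sodium phosphate pH 7.4, dark. Reaction started with 1 U/ml HRP, Amplex Red and 1 mM p-tyramine (final). Resorufin read at ex 545/em 590 nm over 15 min. Background subtracted; vehicle (DMSO) controls. Precipitation limited higher concentrations.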
# [3] = molecular target: T1, Amine oxidase [flavin-containing] B; assay: Inhibition of human recombinant MAOB expressed in baculovirus infected BTI insect cells assessed as hydrogen peroxide production at 100 uM after 15 mins by Amplex red assay; settings: 0.25 h; for inhibition (INH): 100 µM; method in brief: as §1
# [4] = molecular target: T1, Amine oxidase [flavin-containing] B; assay: Inhibition of human recombinant MAOB expressed in baculovirus infected BTI insect cells assessed as hydrogen peroxide production at 1 mM after 15 mins by Amplex red assay; settings: 0.25 h, 1000 µM; method in brief: as §1
SMILES,Selectivity Index (Homo sapiens),pIC50 [1],inhibition (INH) [2],inhibition (INH) [3],other results
CNC(=S)N1CC(C)C(c2ccc(OC)cc2)=N1 (stereo unspecified),> 2.02,4.31,Not Active,–,–
COc1ccc(C2=NN(C(N)=S)CC2)cc1,> 6.46,4.81,Not Active,–,–
CNC(=S)N1CCC(c2ccc(C)cc2)=N1,> 5.96,4.78,–,–,inhibition at 100 µM [2]: 40%
Cc1cccc(C2=NN(C(N)=S)CC2)c1,–,–,Not Active,Not Active,–
CNC(=S)N1CCC(c2ccc(OC)cc2)=N1,> 7.3,4.86,Not Active,–,–
CNC(=S)N1CC(C)C(c2ccccc2)=N1 (stereo unspecified),–,–,Not Active,–,inhibition at 100 µM [3]: 40%
COc1ccc(C2=NN(C(N)=S)CC2C)cc1 (stereo unspecified),> 1.18,4.07,–,–,inhibition at 100 µM [2]: 40%
CNC(=S)N1CC(C)C(c2ccc(F)cc2)=N1 (stereo unspecified),–,–,Not Active,–,inhibition at 100 µM [3]: 40%
Cc1ccccc1C1=NN(C(N)=S)CC1,–,–,Not Active,Not Active,–
O=C(NCCN1CCOCC1)c1ccc(Cl)cc1 [MOCLOBEMIDE],–,–,–,–,inhibition (INH) [4]: Not Active
CNC(=S)N1CCC(c2ccccc2C)=N1,–,–,Not Active,Not Active,–
NC(=S)N1CCC(c2ccc(Cl)cc2Cl)=N1,–,–,Not Active,Not Active,–
Cc1ccc(C2=NN(C(N)=S)CC2)cc1,> 5.51,4.74,Not Active,–,–
COc1cccc(C2=NN(C(N)=S)CC2)c1,–,–,Not Active,Not Active,–
CNC(=S)N1CC(C)C(c2ccc(Cl)cc2)=N1 (stereo unspecified),> 2.87,4.46,Not Active,–,–
CNC(=S)N1CCC(c2cccs2)=N1,–,–,Not Active,Not Active,–
CC1CN(C(N)=S)N=C1c1ccc(Cl)cc1 (stereo unspecified),–,–,–,–,inhibition at 100 µM [3]: 40%; inhibition at 100 µM [2]: 40%
CNC(=S)N1CCC(c2ccc(F)cc2)=N1,> 1.96,4.29,Not Active,–,–
NC(=S)N1CCC(c2cccs2)=N1,–,–,Not Active,Not Active,–
NC(=S)N1CCC(c2ccc(F)cc2)=N1,–,–,Not Active,Not Active,–
Cc1ccc(C2=NN(C(N)=S)CC2C)cc1 (stereo unspecified),–,–,Not Active,–,inhibition at 100 µM [3]: 40%
CNC(=S)N1CCC(c2cccc(C)c2)=N1,> 1.87,4.27,Not Active,–,–
CC1CN(C(N)=S)N=C1c1ccccc1 (stereo unspecified),–,–,Not Active,–,inhibition at 100 µM [3]: 40%
CNC(=S)N1CCC(c2cccc(OC)c2)=N1,> 1.4,4.15,Not Active,–,–
CNC(=S)N1CC(C)C(c2ccc(C)cc2)=N1 (stereo unspecified),–,–,–,–,inhibition at 100 µM [3]: 40%; inhibition at 100 µM [2]: 40%
CC1CN(C(N)=S)N=C1c1ccc(F)cc1 (stereo unspecified),–,–,–,–,inhibition at 100 µM [3]: 40%; inhibition at 100 µM [2]: 40%
